For twelve compounds, logP and IC50 results are on record in ChEMBL document CHEMBL1123885, “Analogues of 3-ethyl-3-(4-pyridyl)piperidine-2,6-dione as selective inhibitors of aromatase: derivatives with variable 1-alkyl and 3-alkyl substituents” (J Med Chem, 1987).

Data set [1] is described as follows: Partition coefficient (logP). It counts as physicochemical. The conditions noted are these: octanol/water.
For data set [2], the target named is T1, Cholesterol side-chain cleavage enzyme, mitochondrial (Bos taurus, UniProt P00189).
T1 sequence (P00189 whole entry): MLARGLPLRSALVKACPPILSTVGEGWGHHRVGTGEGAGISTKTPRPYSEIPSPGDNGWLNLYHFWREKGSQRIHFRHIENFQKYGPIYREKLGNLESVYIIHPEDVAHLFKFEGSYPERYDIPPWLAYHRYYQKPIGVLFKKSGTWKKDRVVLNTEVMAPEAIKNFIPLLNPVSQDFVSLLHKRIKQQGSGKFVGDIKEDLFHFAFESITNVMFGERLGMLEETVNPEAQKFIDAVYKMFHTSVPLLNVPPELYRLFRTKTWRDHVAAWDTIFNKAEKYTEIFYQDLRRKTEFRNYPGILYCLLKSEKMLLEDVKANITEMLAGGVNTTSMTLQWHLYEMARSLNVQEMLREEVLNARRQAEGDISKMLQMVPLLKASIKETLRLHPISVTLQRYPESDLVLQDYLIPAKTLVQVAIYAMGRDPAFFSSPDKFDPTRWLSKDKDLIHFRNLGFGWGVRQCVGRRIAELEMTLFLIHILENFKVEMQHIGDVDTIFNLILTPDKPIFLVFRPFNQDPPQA
The data set can be described thus: Inhibition of bovine desmolase, cytochrome P450 11A1; NI = No Inhibition at maximum concentration tested. Summed up:
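Bovine adrenal cortex mitochondrial fraction as side-chain cleavage enzyme. […] Released [14C]isocaproic acid passes through alumina, which retains the steroid; eluate radioactivity is counted. Compound tested at 5, 10, 20 and 50 μg/mL. IC50 is the concentration that halves control activity, extrapolated when above the top concentration. "None" means no inhibition at the maximum tested.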

The target of another data set is T2, Aromatase (Homo sapiens, UniProt P11511).
T2 sequence (P11511 whole entry): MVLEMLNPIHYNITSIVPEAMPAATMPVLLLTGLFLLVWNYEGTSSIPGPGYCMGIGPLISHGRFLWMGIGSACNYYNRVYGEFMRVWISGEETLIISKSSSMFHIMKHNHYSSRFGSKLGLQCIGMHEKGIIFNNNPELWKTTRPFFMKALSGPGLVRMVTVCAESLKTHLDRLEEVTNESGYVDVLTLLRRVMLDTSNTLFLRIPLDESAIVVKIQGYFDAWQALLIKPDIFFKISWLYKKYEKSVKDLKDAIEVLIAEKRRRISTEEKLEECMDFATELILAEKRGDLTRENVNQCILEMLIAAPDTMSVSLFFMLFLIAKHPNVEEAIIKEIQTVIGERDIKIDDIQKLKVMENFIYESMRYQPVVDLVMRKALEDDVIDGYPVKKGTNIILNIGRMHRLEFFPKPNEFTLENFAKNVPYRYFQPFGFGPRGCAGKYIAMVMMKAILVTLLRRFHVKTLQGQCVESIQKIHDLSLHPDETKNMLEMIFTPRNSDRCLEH

A word on the logP: it is the decadic logarithm of the partition coefficient of the neutral form, usually between octanol and water. Higher therefore signals a more lipophilic compound. Usually IC50 stands for the concentration needed to halve the response being measured. High values mean weaker potency in that assay, low ones greater potency in that assay. In data set [1], `CCCC1(c2ccncc2)CCC(=O)NC1=O` (stereo not given) had a lipophilicity (logP) of 1.13. Further, the IC50 result in data set [2] was “No inhibition”.
As for `CCCCCC1(c2ccncc2)CCC(=O)NC1=O` (stereo not given), the results for the IC50 (against Aromatase; in data set [2]) were 2.5 µM and “No inhibition”, respectively. In addition, the logP in data set [1] turned out to be 2.26.
Consider `CCCCCCN1C(=O)CCC(CC)(c2ccncc2)C1=O` (stereo not given), for which the IC50 entry in data set [2] is recorded as “No inhibition”.
The same measure, in the same setting: the entry for `CC1(c2ccncc2)CCC(=O)NC1=O` (stereo not given) is “No inhibition”.
On to `CCCN1C(=O)CCC(CC)(c2ccncc2)C1=O` (stereo not given), for which the logP in data set [1] was found to be 2.18. The IC50 result in data set [2] is reported as “No inhibition”.
Regarding `CCCCCCC1(c2ccncc2)CCC(=O)NC1=O` (stereo not given), the IC50 against Aromatase is 3.6 µM; in data set [2], “No inhibition”. Further, the logP in data set [1] came to 2.94.
`CCCCN1C(=O)CCC(CC)(c2ccncc2)C1=O` (stereo not given): in data set [1], the logP amounted to 2.76. The IC50 result in data set [2] was “No inhibition”.
The corresponding values for `CCN1C(=O)CCC(CC)(c2ccncc2)C1=O` (stereo not given) are 1.64 and “No inhibition”.
Regarding `CCC1(c2ccncc2)CCC(=O)N(C)C1=O` (stereo not given), the IC50 result in data set [2] is “No inhibition”.
The same measure, in the same setting: then `CCCCC1(c2ccncc2)CCC(=O)NC1=O` (stereo not given), with “No inhibition”.
Compound `CCCCCCCC1(c2ccncc2)CCC(=O)NC1=O` (stereo not given) showed an IC50 on Aromatase of 3.2 µM.
In the case of `CCC1(c2ccncc2)CCC(=O)NC1=O` (stereo not given) [ROGLETIMIDE], the logP in data set [1] is 0.58.
